Structures are written as SMILES.

One series has as its target Albumin (Homo sapiens, UniProt P02768). The series is described as follows: Binding affinity to human serum albumin after 3 hrs by LC-MS/MS analysis. Further details: concentration or dose not given beside the values. Summed up: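 HSA was coupled to NHS-activated Sepharose (6–7 mg HSA/mL wet resin); an inactivated albumin-free resin served as control. Peptide (100 µg/mL in PBS) was incubated with each resin for 3 h at 25 °C. After centrifugation, unbound peptide in the supernatant was quantified by LC-MS/MS.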

For series [1], the target named is Glucagon-like peptide 1 receptor (Homo sapiens, UniProt P43220). The series is described as follows: Agonist activity at recombinant human GLP1 receptor expressed in HEK293 cells assessed as cAMP accumulation by TR-FRET assay. In kind it is functional, cell-based.
Glucagon-like peptide 1 receptor, sequence (P43220 whole entry): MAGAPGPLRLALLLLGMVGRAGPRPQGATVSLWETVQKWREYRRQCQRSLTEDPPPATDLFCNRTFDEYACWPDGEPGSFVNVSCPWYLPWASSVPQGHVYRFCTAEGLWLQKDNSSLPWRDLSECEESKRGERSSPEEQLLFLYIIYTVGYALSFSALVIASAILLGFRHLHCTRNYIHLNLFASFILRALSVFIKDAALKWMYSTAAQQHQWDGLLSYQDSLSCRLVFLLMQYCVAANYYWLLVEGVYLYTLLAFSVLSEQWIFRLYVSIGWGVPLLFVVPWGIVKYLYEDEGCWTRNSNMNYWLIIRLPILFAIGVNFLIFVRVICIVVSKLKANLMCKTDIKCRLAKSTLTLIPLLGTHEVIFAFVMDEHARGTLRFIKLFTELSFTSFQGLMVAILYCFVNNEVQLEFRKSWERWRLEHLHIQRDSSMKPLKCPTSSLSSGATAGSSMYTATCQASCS

Albumin, sequence (P02768 whole entry): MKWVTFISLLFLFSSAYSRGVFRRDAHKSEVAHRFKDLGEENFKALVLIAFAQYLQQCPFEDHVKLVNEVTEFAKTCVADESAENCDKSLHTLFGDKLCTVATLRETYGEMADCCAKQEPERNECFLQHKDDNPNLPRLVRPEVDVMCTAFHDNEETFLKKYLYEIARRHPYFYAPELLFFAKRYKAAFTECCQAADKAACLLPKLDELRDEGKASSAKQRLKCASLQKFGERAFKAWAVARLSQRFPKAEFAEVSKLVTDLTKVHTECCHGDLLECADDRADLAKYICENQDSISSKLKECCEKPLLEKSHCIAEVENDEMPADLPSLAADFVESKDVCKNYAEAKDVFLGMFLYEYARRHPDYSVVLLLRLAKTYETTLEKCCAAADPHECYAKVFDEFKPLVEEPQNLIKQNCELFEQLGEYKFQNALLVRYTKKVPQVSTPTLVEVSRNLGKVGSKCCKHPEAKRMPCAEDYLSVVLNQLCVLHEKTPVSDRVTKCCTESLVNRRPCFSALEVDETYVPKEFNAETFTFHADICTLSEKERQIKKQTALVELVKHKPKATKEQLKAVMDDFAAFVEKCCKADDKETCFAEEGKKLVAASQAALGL

The EC50 is the concentration at which the effect is half-maximal. Compound `CC[C@H](C)[C@H](NC(=O)[C@H](Cc1ccccc1)NC(=O)[C@H](CCC(=O)O)NC(=O)[C@H](CCCCN)NC(=O)[C@H](C)NC(=O)[C@H](C)NC(=O)[C@H](CCC(N)=O)NC(=O)CNC(=O)[C@H](CCC(=O)O)NC(=O)[C@H](CC(C)C)NC(=O)[C@H](Cc1ccc(O)cc1)NC(=O)[C@H](CO)NC(=O)[C@H](CSC1CC(=O)N(CCC(=O)O)C1=O)NC(=O)[C@@H](NC(=O)[C@H](CC(=O)O)NC(=O)[C@H](CO)NC(=O)[C@@H](NC(=O)[C@H](Cc1ccccc1)NC(=O)[C@@H](NC(=O)CNC(=O)[C@H](CCC(=O)O)NC(=O)CNC(=O)[C@@H](N)Cc1cnc[nH]1)[C@@H](C)O)[C@@H](C)O)C(C)C)C(=O)N[C@@H](C)C(=O)N[C@@H](Cc1c[nH]c2ccccc12)C(=O)N[C@@H](CC(C)C)C(=O)N[C@H](C(=O)N[C@@H](CCCCN)C(=O)NCC(=O)N[C@@H](CCCNC(=N)N)C(N)=O)C(C)C` (stereo partly drawn) registered an Activity on Albumin of 28.5%. Further, the EC50 in series [1] was 0.0056 nM.
Taken in the same sequence, the figures for `CC[C@H](C)[C@H](NC(=O)[C@H](Cc1ccccc1)NC(=O)[C@H](CCC(=O)O)NC(=O)[C@H](CCCCN)NC(=O)[C@H](C)NC(=O)[C@H](C)NC(=O)[C@H](CCC(N)=O)NC(=O)CNC(=O)[C@H](CCC(=O)O)NC(=O)[C@H](CC(C)C)NC(=O)[C@H](Cc1ccc(O)cc1)NC(=O)[C@H](CO)NC(=O)[C@H](CSC1CC(=O)N(CCCCCC(=O)O)C1=O)NC(=O)[C@@H](NC(=O)[C@H](CC(=O)O)NC(=O)[C@H](CO)NC(=O)[C@@H](NC(=O)[C@H](Cc1ccccc1)NC(=O)[C@@H](NC(=O)CNC(=O)[C@H](CCC(=O)O)NC(=O)CNC(=O)[C@@H](N)Cc1cnc[nH]1)[C@@H](C)O)[C@@H](C)O)C(C)C)C(=O)N[C@@H](C)C(=O)N[C@@H](Cc1c[nH]c2ccccc12)C(=O)N[C@@H](CC(C)C)C(=O)N[C@H](C(=O)N[C@@H](CCCCN)C(=O)NCC(=O)N[C@@H](CCCNC(=N)N)C(N)=O)C(C)C` (stereo partly drawn) were 37.4% and 0.0143 nM.
Taken in the same sequence, the figures for `CC[C@H](C)[C@H](NC(=O)[C@H](Cc1ccccc1)NC(=O)[C@H](CCC(=O)O)NC(=O)[C@H](CCCCN)NC(=O)[C@H](C)NC(=O)[C@H](C)NC(=O)[C@H](CCC(N)=O)NC(=O)CNC(=O)[C@H](CCC(=O)O)NC(=O)[C@H](CC(C)C)NC(=O)[C@H](Cc1ccc(O)cc1)NC(=O)[C@H](CO)NC(=O)[C@H](CSC1CC(=O)N(CCCCCCCCCCCC(=O)O)C1=O)NC(=O)[C@@H](NC(=O)[C@H](CC(=O)O)NC(=O)[C@H](CO)NC(=O)[C@@H](NC(=O)[C@H](Cc1ccccc1)NC(=O)[C@@H](NC(=O)CNC(=O)[C@H](CCC(=O)O)NC(=O)CNC(=O)[C@@H](N)Cc1cnc[nH]1)[C@@H](C)O)[C@@H](C)O)C(C)C)C(=O)N[C@@H](C)C(=O)N[C@@H](Cc1c[nH]c2ccccc12)C(=O)N[C@@H](CC(C)C)C(=O)N[C@H](C(=O)N[C@@H](CCCCN)C(=O)NCC(=O)N[C@@H](CCCNC(=N)N)C(N)=O)C(C)C` (stereo partly drawn) were 65.1% and 0.0263 nM.
For `CC[C@H](C)[C@H](NC(=O)[C@H](Cc1ccccc1)NC(=O)[C@H](CCC(=O)O)NC(=O)[C@H](CCCCN)NC(=O)[C@H](C)NC(=O)[C@H](C)NC(=O)[C@H](CCC(N)=O)NC(=O)CNC(=O)[C@H](CCC(=O)O)NC(=O)[C@H](CC(C)C)NC(=O)[C@H](Cc1ccc(O)cc1)NC(=O)[C@H](CO)NC(=O)[C@H](CO)NC(=O)[C@@H](NC(=O)[C@H](CC(=O)O)NC(=O)[C@H](CO)NC(=O)[C@@H](NC(=O)[C@H](Cc1ccccc1)NC(=O)[C@@H](NC(=O)CNC(=O)[C@H](CCC(=O)O)NC(=O)CNC(=O)[C@@H](N)Cc1cnc[nH]1)[C@@H](C)O)[C@@H](C)O)C(C)C)C(=O)N[C@@H](C)C(=O)N[C@@H](Cc1c[nH]c2ccccc12)C(=O)N[C@@H](CC(C)C)C(=O)N[C@H](C(=O)N[C@@H](CCCCN)C(=O)NCC(=O)N[C@@H](CCCNC(=N)N)C(=O)N[C@@H](CSC1CC(=O)N(CCCCCC(=O)O)C1=O)C(N)=O)C(C)C` (stereo partly drawn) the same measures were 34.1% and 0.0093 nM.

These data come from ChEMBL document CHEMBL4219235, “Novel fatty acid chain modified GLP-1 derivatives with prolonged in vivo glucose-lowering ability and balanced glucoregulatory activity” (Bioorg Med Chem, 2018).
